Here are results for 14 molecules from ChEMBL document CHEMBL1777721, “Phenolic compounds with NF-κB inhibitory effects from the fungus Phellinus baumii” (Bioorg Med Chem Lett, 2011).

The structures appear in SMILES notation.

For one assay, the system named is LNCaP. The assay is described as follows: Inhibition of LPS-induced NF-kappaB-dependent reporter gene transcription in androgen-sensitive human LNCap cells. As to conditions: for inhibition: dose or concentration not given here; call rule not given here. Type of assay: cell-based. In outline: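 Luciferase NF-κB reporter assay in androgen-sensitive LNCaP prostate cancer cells. Cells were pretreated with the test compound, then stimulated with LPS to activate NF-κB. Reporter activity was read at three concentrations and expressed as percent reduction of the LPS-induced signal.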

Assay [1] is described as follows: Inhibition of basal NF-kappaB-dependent reporter gene transcription in androgen-insensitive human PC3 cells. A general note: A reporter such as luciferase makes a cellular process visible.
The mark [2] stands for this setting: Homo sapiens, PC-3, read-out: IC50.

A word on the inhibition: it is the drop in the measured response relative to a control, in per cent. What is called IC50 is the concentration that inhibits the measured activity by half.

For `COc1cc2c(c(O)c1Cc1ccccc1O)C(=O)C[C@H](c1ccc(O)cc1)O2`, in the assay on LNCaP, the Activity result is “Dose-dependent effect” and the inhibition was 35%. For the same molecule, the IC50 in assay [1] (setting [2]) was found to be 36.4 µM.
`COc1cc2c(c(O)c1Cc1ccccc1O)C(=O)C[C@@H](c1ccc(O)cc1)O2`: the IC50 in assay [1] (setting [2]) came out at 36.4 µM.
On the same count and under the same terms, the result for `COc1cc(O)c2c(c1Cc1ccccc1O)O[C@H](c1ccc(O)cc1)CC2=O` reads 22.5 µM; that for `O=C1C[C@@H](c2ccc(O)cc2)Oc2cc(O)c(Cc3ccccc3O)c(O)c21`, 54.5 µM; that for `CC(=O)/C(=C\c1ccc(O)c(O)c1)c1c(O)cc(/C=C/c2ccc(O)c(O)c2)oc1=O` [INTERFUNGIN B], 71.2 µM.
`COc1cc(O)c2c(c1Cc1ccccc1O)O[C@@H](c1ccc(O)cc1)CC2=O` [METHYLPHELLIGRIN B]: in the assay with LNCaP, the Activity result is “Dose-dependent effect” and the inhibition is 62.5%. Moreover, the IC50 in assay [1] (setting [2]) turned out to be 22.5 µM.
Consider `O=c1oc(/C=C/c2ccc(O)c(O)c2)cc2oc3cc(O)c(O)cc3c12` [PHELLIBAUMIN A], for which, in assay [1] (setting [2]), the IC50 came out at 53 µM.
As for `O=C(O)CC1Oc2cc(/C=C/c3ccc(O)c(O)c3)oc(=O)c2-c2cc(O)c(O)cc21` (stereo not given) [PHELLIBAUMIN B], the IC50 in assay [1] (setting [2]) was found to be 41.4 µM.
As for `O=c1oc(/C=C/c2ccc(O)c(O)c2)cc(O)c1/C(=C/c1ccc(O)c(O)c1)c1cc2oc(=O)c3cc(O)c(O)cc3c2c(=O)o1` [PHELLIBAUMIN C], in assay [1] (setting [2]), the IC50 came out at 62.3 µM.
Still for that read-out and setting: the result for `O=C(O)/C(=C\c1ccc(O)c(O)c1)c1c(O)cc(/C=C/c2ccc(O)c(O)c2)oc1=O` [PHELLIBAUMIN D] reads 74.6 µM; that for `CCOC(=O)/C(=C\c1ccc(O)c(O)c1)c1c(O)cc(/C=C/c2ccc(O)c(O)c2)oc1=O` [PHELLIBAUMIN E], 52.9 µM.
Regarding `O=c1oc2cc(O)c1-c1cc(O)c(O)cc1/C=C/c1cc3c(c(=O)o1)[C@H](c1cc(O)c(c(=O)o1)-c1cc(O)c(O)cc1/C=C/c1cc4c(c(=O)o1)[C@H]2[C@@H](c1ccc(O)c(O)c1)O4)[C@@H](c1ccc(O)c(O)c1)O3` [PHELLIGRIDIMER A], the IC50 result in assay [1] (pc-3) was “Not Active”.
`O=c1oc2cc(-c3c(-c4ccc(O)c(O)c4)oc4cc(/C=C/c5ccc(O)c(O)c5)oc(=O)c34)oc(=O)c2c2cc(O)c(O)cc12` [PHELLIGRIDIN H]: in assay [1] (setting [2]), the IC50 came to 84.9 µM.
With `O=C1C[C@H](c2ccc(O)cc2)Oc2cc(O)c(Cc3ccccc3O)c(O)c21` [PHELLIGRIN A], in the assay with LNCaP, the Activity entry is “Dose-dependent effect” and the inhibition is 18.4%. Besides, the IC50 in assay [1] (setting [2]) worked out at 54.5 µM.
